Active and inactive are the calls of the source. The calls are words filed in the database; no cut-off is given here.
Experiments:
[1] = target: T1, Thioredoxin reductase 1, cytoplasmic (Rattus norvegicus, UniProt O89049); experiment: (§1) Inhibition of TrxR1 in rat liver homogenate preincubated for 5 mins measured by DNTB assay; assay type: tissue-based
T1 sequence (O89049 whole entry): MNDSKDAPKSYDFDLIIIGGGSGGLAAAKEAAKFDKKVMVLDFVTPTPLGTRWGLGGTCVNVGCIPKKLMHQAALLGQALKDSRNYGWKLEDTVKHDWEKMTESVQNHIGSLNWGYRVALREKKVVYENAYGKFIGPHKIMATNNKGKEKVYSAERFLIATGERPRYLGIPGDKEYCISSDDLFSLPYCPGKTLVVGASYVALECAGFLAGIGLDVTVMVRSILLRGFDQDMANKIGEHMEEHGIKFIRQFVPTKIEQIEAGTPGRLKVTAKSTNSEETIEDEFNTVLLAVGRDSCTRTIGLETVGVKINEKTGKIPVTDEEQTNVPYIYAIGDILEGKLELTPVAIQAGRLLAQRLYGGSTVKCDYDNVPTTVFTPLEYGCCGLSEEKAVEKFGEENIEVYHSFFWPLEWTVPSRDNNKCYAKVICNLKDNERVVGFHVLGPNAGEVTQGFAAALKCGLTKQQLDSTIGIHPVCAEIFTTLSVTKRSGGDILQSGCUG
How it was run: (§2)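 Rat liver TrxR (purified, 10 μg) in 100 mM potassium phosphate, 2 mM EDTA, pH 7.4 with NADPH, pre-incubated 5 min with inhibitor (DMSO control) at room temperature. DTNB was then added and A412 increase followed over the first 120 s. IC50 given as mean ± SD of triplicate experiments.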

[2] = target: T2, Thioredoxin reductase 1, cytoplasmic (Rattus norvegicus) (UniProt O89049); experiment: as §1; assay type: tissue-based; how it was run: as §2
T2 sequence (whole entry): T1 sequence (O89049 whole entry)

LoVo = experiment: Growth inhibition of human LoVo cells after 48 hrs by MTT assay; assay type: functional, cell-based
How it was run: (§3)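 Exponentially growing cells were seeded at 4000–5000 per well. LoVo was grown in RPMI 1640 and MIA PaCa-2 and U87 MG in DMEM, each with 10% FBS and penicillin/streptomycin at 37 °C under 5% CO2. Compounds in DMSO (0–50 μM) were added for 48 h, and growth was read by MTT.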

[3] = Growth inhibition of human U87MG cells after 48 hrs by MTT assay; assay type: functional, cell-based, U-87MG ATCC; details: U-87 MG; how it was run: as §3
Thioredoxin reductase [4] = target: T3, Thioredoxin reductase (Homo sapiens, UniProt Q16881+Q9NNW7+Q86VQ6); experiment: Inhibition of TrxR in human U87MG cells after 12 hrs by insulin-reducing method; assay type: cell-based; details: for IC50: u-87mg atcc; for inhibition: U-87MG ATCC
How it was run: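 U87 MG cells were treated with graded compound concentrations for 12 h, with 1% DMSO as control. Reactions were quenched with guanidine-HCl/DTNB and read at A412. The Trx-free blank was subtracted.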

[5] = Reversible inhibition of TrxR by ultrafiltration assay
[6] = Time dependent inhibition of TrxR
[7] = Binding affinity to TrxR Sec498 residue at pH 6.5 after 2 hrs by BIAM assay
[8] = target: T4, Glutathione reductase, mitochondrial (Homo sapiens) (UniProt P00390); experiment: Inhibition of human glutathione reductase at 100 uM after 10 mins by GSSH reduction assay
T4 sequence (whole entry): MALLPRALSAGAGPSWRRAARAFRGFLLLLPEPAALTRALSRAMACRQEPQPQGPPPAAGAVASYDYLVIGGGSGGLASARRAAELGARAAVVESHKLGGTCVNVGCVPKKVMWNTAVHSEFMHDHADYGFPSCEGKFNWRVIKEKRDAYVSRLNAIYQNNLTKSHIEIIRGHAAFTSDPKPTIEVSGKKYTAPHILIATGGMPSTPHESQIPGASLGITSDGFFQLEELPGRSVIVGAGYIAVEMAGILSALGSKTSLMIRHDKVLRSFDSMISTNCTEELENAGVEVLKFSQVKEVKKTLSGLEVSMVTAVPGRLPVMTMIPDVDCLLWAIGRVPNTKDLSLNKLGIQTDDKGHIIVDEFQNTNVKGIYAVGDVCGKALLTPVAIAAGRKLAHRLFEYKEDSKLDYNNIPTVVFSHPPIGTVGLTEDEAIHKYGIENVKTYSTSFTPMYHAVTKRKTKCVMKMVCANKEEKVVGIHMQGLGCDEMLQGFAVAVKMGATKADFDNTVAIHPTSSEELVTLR

Thioredoxin reductase [9] = target: T3, Thioredoxin reductase; experiment: Inhibition of TrxR in human U87MG cells at 20 uM after 12 hrs by insulin-reducing method; assay type: cell-based; details: U-87MG ATCC
How it was run: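 U87 MG glioma cells were treated with compound for 12 h (1% DMSO control), washed in PBS, lysed in Triton/deoxycholate/EDTA/SDS/PMSF buffer and spun at 13000g. Lysate protein (40 µg, BCA) was incubated 30 min at 37 °C with HEPES pH 7.6, EDTA, 1 mM NADPH, 1 µM E. coli Trx and 2.5 mg/ml insulin. Quench with guanidine-HCl/DTNB, read A412, subtract the no-Trx blank.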

[10] = Binding affinity to TrxR Sec498 residue at pH 8.5 after 2 hrs by BIAM assay
[11] = Binding affinity to TrxR Cys497 residue at pH 8.5 after 2 hrs by BIAM assay
MIA PaCa-2 = experiment: Growth inhibition of human MIAPaCa2 cells after 48 hrs by MTT assay; assay type: functional, cell-based; details: MIA PaCa-2, 48 h; how it was run: as §3
[12] = Mixed type inhibition of TrxR by Michaelis-Menten plot analysis
Homo sapiens = organism: Homo sapiens; experiment: Inhibition of human […] Sec498Cys mutant at 100 uM after 10 mins by GSSH reduction assay
Thioredoxin reductase [13] = target: T3, Thioredoxin reductase; experiment: Inhibition of human C-terminal truncated TrxR; assay type: protein assay

SMILES	IC50 [1]	inhibition [2]	IC50 [3]	IC50 (MIA PaCa-2)	also measured
O=c1c2ccccc2[se]n1CCCCCCCn1[se]c2ccccc2c1=O	5850 nM	Dose-dependent effect	–	–	–
O=c1c2ccccc2[se]n1CCCCCn1[se]c2ccccc2c1=O	1950 nM	Dose-dependent effect	6.05 µM	3.27 µM	IC50 (LoVo): 5.5 µM
O=c1c2cc(O)ccc2[se]n1CCn1[se]c2ccc(O)cc2c1=O	320 nM	Dose-dependent effect	6.6 µM	5.3 µM	IC50 (LoVo): 6.53 µM
O=c1c2cc(F)ccc2[se]n1CCn1[se]c2ccc(F)cc2c1=O	280 nM	Dose-dependent effect	6.95 µM	3.07 µM	IC50 (LoVo): 4.55 µM
O=c1c2ccccc2[se]n1Cc1ccc(-n2[se]c3ccccc3c2=O)cc1	47700 nM	Dose-dependent effect	–	> 50 µM	IC50 (LoVo): > 50 µM
O=c1c2ccccc2[se]n1CCCn1[se]c2ccccc2c1=O	780 nM	Dose-dependent effect	–	–	–
O=c1c2ccccc2[se]n1CCCCn1[se]c2ccccc2c1=O	1030 nM	Dose-dependent effect	–	–	–
O=c1c2ccccc2[se]n1CCCCCCCCn1[se]c2ccccc2c1=O	4490 nM	Dose-dependent effect	–	–	–
O=c1c2ccccc2on1CCn1oc2ccccc2c1=O	> 100000 nM	Dose-dependent effect	–	–	–
O=c1c2ccccc2sn1CCn1sc2ccccc2c1=O	48100 nM	Dose-dependent effect	–	–	–
Cc1ccc2[se]n(CCn3[se]c4ccc(C)cc4c3=O)c(=O)c2c1	1260 nM	Dose-dependent effect	17.8 µM	5.94 µM	IC50 (LoVo): 6.12 µM; inhibition (Thioredoxin reductase [4]): Dose-dependent effect
O=c1c2ccc(F)cc2[se]n1CCn1[se]c2cc(F)ccc2c1=O	820 nM	Dose-dependent effect	12.6 µM	8.47 µM	–
O=c1c2ccccc2[se]n1C1CCCCC1n1[se]c2ccccc2c1=O (centres undefined)	12800 nM	Dose-dependent effect	> 50 µM	11.5 µM	IC50 (LoVo): 17.2 µM
Cc1ccc2[se]n(C3CCC(n4[se]c5ccc(C)cc5c4=O)CC3)c(=O)c2c1 (centres undefined)	> 50000 nM	Dose-dependent effect	–	–	–
O=c1c2cc(Br)ccc2[se]n1CCn1[se]c2ccc(Br)cc2c1=O	1580 nM	Dose-dependent effect	> 50 µM	> 50 µM	inhibition (Thioredoxin reductase [4]): Dose-dependent effect
O=c1c2cc(Cl)ccc2[se]n1CCn1[se]c2ccc(Cl)cc2c1=O	1310 nM	Dose-dependent effect	> 50 µM	> 50 µM	–
O=c1c2ccccc2[se]n1CCCCCCn1[se]c2ccccc2c1=O	1660 nM	Dose-dependent effect	–	–	–
O=c1c2ccccc2[se]n1-c1ccc(-n2[se]c3ccccc3c2=O)cc1	34300 nM	Dose-dependent effect	> 50 µM	> 50 µM	–
O=c1c2ccccc2[se]n1CCn1[se]c2ccccc2c1=O [ETHASELEN]	–	Dose-dependent effect	6.41 µM	3.79 µM	IC50 (LoVo): 7.67 µM; inhibition (Thioredoxin reductase [4]): Dose-dependent effect; IC50 (Thioredoxin reductase [4]): 5 µM; inhibition (Homo sapiens): inactive; inhibition [8]: inactive; inhibition (Thioredoxin reductase [13]): inactive
O=c1c2cc(F)ccc2[se]n1CCCn1[se]c2ccc(F)cc2c1=O	860 nM	Dose-dependent effect	–	–	–
Cc1ccc2[se]n(CCCn3[se]c4ccc(C)cc4c3=O)c(=O)c2c1	1160 nM	Dose-dependent effect	–	–	–
O=c1c2ccc(Cl)cc2[se]n1CCn1[se]c2cc(Cl)ccc2c1=O	2870 nM	Dose-dependent effect	> 50 µM	> 50 µM	–

The next lines start with results.

IC50 [1]	inhibition [2]	SMILES	IC50 [3]	IC50 (MIA PaCa-2)	also measured
130 nM	Dose-dependent effect	COc1ccc2[se]n(CCn3[se]c4ccc(OC)cc4c3=O)c(=O)c2c1	1.64 µM	2.84 µM	IC50 (LoVo): 5.28 µM; IC50 (Thioredoxin reductase [4]): 2 µM; inhibition [5]: Active; inhibition [6]: Active; inhibition [7]: Dose-dependent effect; inhibition [8]: < 30%; inhibition (Thioredoxin reductase [9]): > 90%; inhibition [10]: Dose-dependent effect; inhibition [11]: Dose-dependent effect; inhibition [12]: Active
2380 nM	Dose-dependent effect	Cc1ccc2[se]n(CCCCn3[se]c4ccc(C)cc4c3=O)c(=O)c2c1	–	–	–
4540 nM	Dose-dependent effect	O=c1c2ccc(Cl)cc2[se]n1CCCCCn1[se]c2cc(Cl)ccc2c1=O	–	–	–
2910 nM	Dose-dependent effect	O=c1c2ccc(F)cc2[se]n1CCCCCn1[se]c2cc(F)ccc2c1=O	–	–	–
1800 nM	Dose-dependent effect	O=c1c2cc(Cl)ccc2[se]n1CCCCCn1[se]c2ccc(Cl)cc2c1=O	–	–	–
570 nM	Dose-dependent effect	O=c1c2cc([N+](=O)[O-])ccc2[se]n1CCn1[se]c2ccc([N+](=O)[O-])cc2c1=O	> 50 µM	> 50 µM	inhibition (Thioredoxin reductase [4]): Dose-dependent effect
1640 nM	Dose-dependent effect	O=c1c2cc(F)ccc2[se]n1CCCCn1[se]c2ccc(F)cc2c1=O	–	–	–
1590 nM	Dose-dependent effect	O=c1c2cc(Br)ccc2[se]n1CCCCCn1[se]c2ccc(Br)cc2c1=O	–	–	–
4910 nM	Dose-dependent effect	Cc1ccc2[se]n(CCCCCCn3[se]c4ccc(C)cc4c3=O)c(=O)c2c1	–	–	–
22600 nM	Dose-dependent effect	CC(=O)Oc1ccc2[se]n(CCn3[se]c4ccc(OC(C)=O)cc4c3=O)c(=O)c2c1	20.8 µM	10.2 µM	–
3870 nM	Dose-dependent effect	O=c1c2cc(F)ccc2[se]n1CCCCCn1[se]c2ccc(F)cc2c1=O	–	–	–
3160 nM	Dose-dependent effect	Cc1ccc2[se]n(CCCCCn3[se]c4ccc(C)cc4c3=O)c(=O)c2c1	12.2 µM	6.71 µM	IC50 (LoVo): 16.6 µM

Reference: ChEMBL document CHEMBL2034909, “Inhibition of thioredoxin reductase by a novel series of bis-1,2-benzisoselenazol-3(2H)-ones: Organoselenium compounds for cancer therapy” (Bioorg Med Chem, 2012)
